Results taken from ChEMBL document CHEMBL1125639, “Synthesis and resolution of (+-)-7-chloro-8-hydroxy-1-(3'-iodophenyl)-3-methyl-2,3,4,5-tetrahydro- 1H-3- benzazepine (TISCH): a high affinity and selective iodinated ligand for CNS D1 dopamine receptor” (J Med Chem, 1991).
Where “and” joins values, the source holds several entries; their conditions need not be identical. Equal values may be shown once.

Experiments:
Rattus norvegicus [1] = assay: Biodistribution ratio measured as the ratio of compound present in brain to that of blood at 30 minutes after intravenous injection; type: ADME, organism-based; settings: 0.5 h
How it was run: (§1)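 Male Sprague-Dawley rats (225-300 g) given 0.2 mL saline containing [125I]-labeled ligand (2-5 μCi, ~2200 Ci/mmol) via femoral vein under ether anesthesia; sacrificed at set times by cardiac excision. Brain and blood weighed and gamma-counted against diluted injectate; ratio taken from % dose/gram values, 3 rats per time point.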

Rattus norvegicus [2] = assay: Biodistribution of compound in rats brain after an intravenous injection was measured at 30 min; type: ADME, organism-based; settings: in vivo, 0.5 h
How it was run: (§2)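 Rats (male Sprague-Dawley, 225-300 g) given the 125I ligand (2-5 μCi, ~2200 Ci/mmol) in 0.2 mL saline via the femoral vein under ether anesthesia, then killed at set times. Whole brain removed, weighed and gamma-counted. % dose/organ is taken against diluted injectate aliquots. Mean of 3 rats ± std dev.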

Rattus norvegicus [3] = assay: Biodistribution of compound in rats brain after an intravenous injection was measured at 4 hr; type: ADME, organism-based; settings: in vivo; how it was run: as §2
Rattus norvegicus [4] = assay: Biodistribution of compound in rats heart after an intravenous injection was measured at 1 hr; type: ADME, organism-based; settings: in vivo
How it was run: (§3)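 Male Sprague-Dawley rats (225-300 g), free access to food and water. Under ether anesthesia, given 0.2 mL saline containing 125I-labelled ligand (2-5 μCi, ~2200 Ci/mmol) into the femoral vein. Killed by cardiac excision at set times. Organs removed, weighed and gamma-counted. % dose/organ is taken against diluted injectate aliquots, with blood and muscle assumed to be 7% and 40% of body weight. Mean of 3 rats ± std dev.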

Rattus norvegicus [5] = assay: Biodistribution of compound in rats heart after an intravenous injection was measured at 24 hr; type: ADME, organism-based; settings: in vivo; how it was run: as §3
Rattus norvegicus [6] = assay: Biodistribution of compound in rats heart after an intravenous injection was measured at 2 min; type: ADME, organism-based; settings: in vivo; how it was run: as §3
Rattus norvegicus [7] = assay: Biodistribution of compound in rats heart after an intravenous injection was measured at 30 min; type: ADME, organism-based; settings: in vivo, 0.5 h; how it was run: as §3
Rattus norvegicus [8] = assay: Biodistribution of compound in rats heart after an intravenous injection was measured at 4 hr; type: ADME, organism-based; settings: in vivo; how it was run: as §3
Rattus norvegicus [9] = assay: Biodistribution of compound in rats kidney after an intravenous injection was measured at 2 min; type: ADME, organism-based; settings: in vivo; how it was run: as §3
Rattus norvegicus [10] = assay: Biodistribution of compound in rats kidney after an intravenous injection was measured at 30 min; type: ADME, organism-based; settings: in vivo, 0.5 h; how it was run: as §3
Rattus norvegicus [11] = assay: Biodistribution of compound in rats kidney after an intravenous injection was measured at 4 hr; type: ADME, organism-based; settings: in vivo; how it was run: as §3
Rattus norvegicus [12] = assay: Biodistribution of compound in rats liver after an intravenous injection was measured at 1 hr; type: ADME, organism-based; settings: in vivo; how it was run: as §3
Rattus norvegicus [13] = assay: Biodistribution of compound in rats liver after an intravenous injection was measured at 24 hr; type: ADME, organism-based; settings: in vivo; how it was run: as §3
Rattus norvegicus [14] = assay: Biodistribution of compound in rats liver after an intravenous injection was measured at 2 min; type: ADME, organism-based; settings: in vivo; how it was run: as §3
Rattus norvegicus [15] = assay: Biodistribution of compound in rats liver after an intravenous injection was measured at 30 min; type: ADME, organism-based; settings: in vivo, 0.5 h; how it was run: as §3
Rattus norvegicus [16] = assay: Biodistribution of compound in rats liver after an intravenous injection was measured at 4 hr; type: ADME, organism-based; settings: in vivo; how it was run: as §3
Rattus norvegicus [17] = assay: Biodistribution of compound in rats lung after an intravenous injection was measured at 1 hr; type: ADME, organism-based; settings: in vivo; how it was run: as §3
Rattus norvegicus [18] = assay: Biodistribution of compound in rats lung after an intravenous injection was measured at 24 hr; type: ADME, organism-based; settings: in vivo; how it was run: as §3
Rattus norvegicus [19] = assay: Biodistribution of compound in rats lung after an intravenous injection was measured at 2 min; type: ADME, organism-based; settings: in vivo; how it was run: as §3
Rattus norvegicus [20] = assay: Biodistribution of compound in rats lung after an intravenous injection was measured at 30 min; type: ADME, organism-based; settings: in vivo, 0.5 h; how it was run: as §3
Rattus norvegicus [21] = assay: Biodistribution of compound in rats lung after an intravenous injection was measured at 4 hr; type: ADME, organism-based; settings: in vivo; how it was run: as §3
Rattus norvegicus [22] = assay: Biodistribution of compound in rats spleen after an intravenous injection was measured at 4 hr; type: ADME, organism-based; settings: in vivo; how it was run: as §3
Rattus norvegicus [23] = assay: Biodistribution of compound in rats thyroid after an intravenous injection was measured at 1 hr; type: ADME, organism-based, Thyroid gland; settings: in vivo; how it was run: as §3
Rattus norvegicus [24] = assay: Biodistribution of compound in rats thyroid after an intravenous injection was measured at 24 hr; type: ADME, organism-based, Thyroid gland; settings: in vivo
How it was run: (§4)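 Male Sprague-Dawley rats (225-300 g), free access to food and water; under ether anesthesia, 0.2 mL saline containing [125I]-labeled ligand (2-5 μCi, ~2200 Ci/mmol) injected into femoral vein; killed by cardiac excision under ether at set times. […] removed, weighed, gamma-counted; % dose/organ from comparison with diluted aliquots of injectate; mean of 3 rats ± std dev.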

Rattus norvegicus [25] = assay: Biodistribution of compound in rats thyroid after an intravenous injection was measured at 2 min; type: ADME, organism-based, Thyroid gland; settings: in vivo; how it was run: as §4
Rattus norvegicus [26] = assay: Biodistribution of compound in rats thyroid after an intravenous injection was measured at 30 min; type: ADME, organism-based, Thyroid gland; settings: in vivo, 0.5 h; how it was run: as §4
Rattus norvegicus [27] = assay: Biodistribution of compound in rats thyroid after an intravenous injection was measured at 4 hr; type: ADME, organism-based, Thyroid gland; settings: in vivo; how it was run: as §4
[28] = Biodistribution ratio measured as the ratio of compound present in brain to that of blood at 4 hr after intravenous injection; type: ADME, organism-based; settings: rat; how it was run: as §1

CN1CCc2cc(Cl)c(O)cc2[C@@H](c2cccc(I)c2)C1
Biodistribution (Rattus norvegicus [1]): 12.7% | Biodistribution (Rattus norvegicus [2]): 0.798 | Biodistribution (Rattus norvegicus [3]): 0.102 | Biodistribution (Rattus norvegicus [4]): 0.088 | Biodistribution (Rattus norvegicus [5]): 0.001 | Biodistribution (Rattus norvegicus [6]): 1.14 | Biodistribution (Rattus norvegicus [7]): 0.137 | Biodistribution (Rattus norvegicus [8]): 0.014 | Biodistribution (Rattus norvegicus [9]): 4.92 | Biodistribution (Rattus norvegicus [10]): 0.945 | Biodistribution (Rattus norvegicus [11]): 0.476 | Biodistribution (Rattus norvegicus [12]): 9.814 | Biodistribution (Rattus norvegicus [13]): 3.84 | Biodistribution (Rattus norvegicus [14]): 15.78 | Biodistribution (Rattus norvegicus [15]): 11.45 | Biodistribution (Rattus norvegicus [16]): 7.638 | Biodistribution (Rattus norvegicus [17]): 0.621 | Biodistribution (Rattus norvegicus [18]): 0.012 | Biodistribution (Rattus norvegicus [19]): 10.18 | Biodistribution (Rattus norvegicus [20]): 1.24 | Biodistribution (Rattus norvegicus [21]): 0.122 | Biodistribution (Rattus norvegicus [22]): 0.015 | Biodistribution (Rattus norvegicus [23]): 0.059 | Biodistribution (Rattus norvegicus [24]): 0.268 | Biodistribution (Rattus norvegicus [25]): 0.121 | Biodistribution (Rattus norvegicus [26]): 0.042 and 0.042% | Biodistribution (Rattus norvegicus [27]): 0.118 | Kp at 4 h [28]: 5.23
